ChEMBL document CHEMBL1914448, “Proteolytically stable cancer targeting peptides with high affinity for breast cancer cells” (J Med Chem, 2011)
Active and inactive are the calls of the source. Peptide text beside a SMILES is read from it.

How the values were obtained:
MCF7 [1] = test: Drug uptake in human MCF7 cells assessed as increase in fluorescently labeled cells at 10 '-5 mol/L after 30 mins by FACS analysis relative to WNleEAAYQRFL peptide; type: ADME, cell-based; settings: mcf7, 0.5 h, 10 µM
Procedure, shortened: (§1)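 Cells grown to 80% confluence, trypsinized, seeded at 10^6 per well for 24 h at 37 °C, then exposed to FITC-labeled peptides at 10−5 mol/L in serum-free medium for 30 min at 37 °C. Washed three times with PBS, trypsinized to strip surface-bound peptide, analyzed by flow cytometry. Untreated-cell autofluorescence set the cutoff for labeled cells. Repeated 2−3 times.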

HUVEC [2] = test: Drug uptake in human HUVEC cells at 10 '-5 mol/L after 30 mins by confocal microscopy; type: ADME, cell-based; settings: 0.5 h, 10 µM
Procedure, shortened: (§2)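 MDA-MB-435 or HUVEC cells (50,000) grown on coverslips for 24 h at 37 °C, then exposed to FITC-labelled peptide at 10−5 mol/L in serum-free medium for 30 min at 37 °C. Cells washed, fixed on ice in 2% formaldehyde for 20 min, nuclei stained with DAPI. Imaged by fluorescence microscopy (20×); the same samples were taken to confocal optical sectioning (40× oil) to confirm internalization.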

MCF-10A = test: Drug uptake by human MCF10A cells assessed as increase in fluorescently labeled cells after 30 mins by FACS analysis relative to untreated control; type: ADME, cell-based; settings: 0.5 h; procedure, shortened: as §1
MDA-MB-435 [3] = test: Drug uptake in human MDA-MB-435 cells assessed as internalization at 10 '-5 mol/L after 30 mins by fluorescence microscopy; type: ADME, cell-based; settings: mda-mb-435, 0.5 h, 10 µM
Procedure, shortened: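 MDA-MB-435 cells (50 000) grown on coverslips for 24 h at 37 °C, then given FITC-labeled peptide at 10−5 mol/L in serum-free medium for 30 min at 37 °C. Washed, fixed on ice with 2% formaldehyde for 20 min, nuclei stained with DAPI. Imaged by fluorescence microscopy at 20×; internalization confirmed by confocal optical sectioning, 40× oil lens, 1.64 μm steps.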

MDA-MB-231 [4] = test: Drug uptake in human MDA-MB-231 cells assessed as increase in fluorescently labeled cells at 10 '-5 mol/L after 30 mins by FACS analysis relative to WNleEAAYQRFL peptide; type: ADME, cell-based; settings: mda-mb-231, 0.5 h, 10 µM; procedure, shortened: as §1
Liver [5] = test: Proteolytic stability in CD1 mouse liver homogenate up to 48 hrs by RP-HPLC analysis; type: ADME, tissue-based; settings: tissue homogenate
Procedure, shortened: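 Homogenate prepared from male CD-1 mouse liver in ice-cold HEPES pH 7.4, centrifuged, and its protein set by BCA. Peptide stock (1 mM in 5% ACN/water) diluted into homogenate plus RPMI pH 7.4 (2.94 mg protein total), shaken at 37 °C up to 48 h. Timed aliquots analyzed by RP-HPLC.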

Homo sapiens = organism: Homo sapiens; test: Binding affinity to human MDA-MB-435 cell membrane at 10 '-5 mol/L after 30 mins by fluorescence microscopy; procedure, shortened: as §2
Serum [6] = test: Proteolytic stability in human serum assessed as compound degradation from 0.5 to 24 hrs by RP-HPLC analysis; type: ADME, cell-free
Procedure, shortened: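 25% human serum in RPMI, equilibrated at 37 °C, with peptide added from a 1 mM aqueous stock. Aliquots taken at 0, 0.5, 1, 5 and 24 h, proteins precipitated with methanol at 4 °C and spun down. Supernatant run on C18 RP-HPLC with a 12−100% IPA/water gradient, detection at 214 nm. Peaks quantified by area; identity checked by MALDI-TOF.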

[7] = Cytotoxicity against human MDA-MB-435 cells assessed as cell viability up to 100 uM by MTT assay; type: cell-based; settings: read-out: Activity
Procedure, shortened: (§3)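 MDA-MB-435 cells seeded at 1 × 10^4 cells/well in serum-free RPMI with antibiotics, 37 °C, 5% CO2; after 24 h, peptides (1−100 μM, made up in sterile water) added for 48 h; doxorubicin positive control, untreated negative control. MTT (5 mg/mL medium) 3.5 h, formazan dissolved in DMSO, A570 with 650 nm reference. Viability = absorbance treated/untreated; triplicate, mean.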

MDA-MB-435 [8] = test: Drug uptake in human MDA-MB-435 cells at 10 '-5 mol/L after 30 mins by confocal microscopy; type: ADME, cell-based; settings: mda-mb-435, 0.5 h, 10 µM; procedure, shortened: as §2
MDA-MB-435 [9] = test: Drug uptake in human MDA-MB-435 cells assessed as increase in fluorescently labeled cells at 10 '-5 mol/L after 30 mins by FACS analysis relative to WNleEAAYQRFL peptide; type: ADME, cell-based; settings: mda-mb-435, 0.5 h, 10 µM; procedure, shortened: as §1
HUVEC [10] = test: Drug uptake in human HUVEC cells assessed as increase in fluorescently labeled cells after 30 mins by FACS analysis relative to untreated control; type: ADME, cell-based; settings: 0.5 h; procedure, shortened: as §1
MDA-MB-435 [11] = test: Growth inhibition of human MDA-MB-435 cells at 15 uM by MTT assay; type: functional, cell-based; procedure, shortened: as §3
MDA-MB-231 [12] = test: Drug uptake in human MDA-MB-231 cells assessed as increase in fluorescently labeled cells at 10 '-5 mol/L after 30 mins by FACS analysis relative to untreated control; type: ADME, cell-based; settings: mda-mb-231, 0.5 h, 10 µM
Procedure, shortened: (§4)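 Cells grown to 80% confluence, trypsinized, seeded at 10^6 per well and cultured 24 h. They were then exposed to FITC-peptide at 10−5 mol/L in serum-free medium for 30 min at 37 °C, washed, and trypsinized to strip surface-bound peptide. Read by flow cytometry as percent cells above the autofluorescence cutoff of untreated cells. Repeated 2−3 times.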

MDA-MB-435 [13] = test: Binding affinity to human MDA-MB-435 cells assessed as decrease in fluorescence after 30 mins by FACS analysis in the presence of unlabelled compound; type: functional, cell-based
Procedure, shortened: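 Competition assay by flow cytometry in MDA-MB-435 cells. FITC-labelled peptide at 10−5 mol/L was co-incubated with a 50-fold excess of the same unlabelled peptide for 30 min at 37 °C. Cells washed with ice-cold PBS, then FACS as in the uptake assay. Repeated 2−3 times.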

MCF7 [14] = test: Drug uptake in human MCF7 cells assessed as increase in fluorescently labeled cells at 10 '-5 mol/L after 30 mins by FACS analysis relative to untreated control; type: ADME, cell-based; settings: mcf7, 0.5 h, 10 µM; procedure, shortened: as §4
MDA-MB-435 [15] = test: Drug uptake in human MDA-MB-435 cells assessed as increase in fluorescently labeled cells at 10 '-5 mol/L after 30 mins by FACS analysis relative to untreated control; type: ADME, cell-based; settings: mda-mb-435, 0.5 h, 10 µM; procedure, shortened: as §4
Liver [16] = test: Proteolytic stability in CD1 mouse liver homogenate after 15 mins by RP-HPLC analysis; type: ADME, tissue-based; settings: tissue homogenate, 0.25 h
Procedure, shortened: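 Liver homogenate from male CD-1 mice, made in ice-cold HEPES pH 7.4 and centrifuged; supernatant adjusted to 14.7 mg/mL protein. Peptide added from a 1 mM stock in 5% ACN/water (100 μL) to 200 μL homogenate plus 700 μL RPMI, pH 7.4 (2.94 mg protein). Incubated at 37 °C with shaking, sampled at intervals, and analysed by RP-HPLC.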

Serum [17] = test: Proteolytic stability in human serum assessed as compound degradation after 30 mins by RP-HPLC analysis; type: ADME, cell-free; settings: 0.5 h
Procedure, shortened: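 Final mix of 25% human serum in RPMI, equilibrated at 37 °C for 15 min. Peptide added from a 1 mM water stock (100 μL into 1 mL total). Aliquots taken at 0, 0.5, 1, 5 and 24 h and quenched in methanol; serum proteins pelleted. Supernatant analysed by RP-HPLC (12–100% IPA/water, 214 nm); peaks integrated, with fragments identified by MALDI-TOF.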

MDA-MB-435 [18] = test: Binding affinity to human MDA-MB-435 cells by CyQuant GR fluorescent dye-based assay; type: functional, cell-based

Compound | fold change (FC) (MCF7 [1]) | Drug uptake (HUVEC [2]) | Drug uptake (MCF-10A) | Drug uptake (MDA-MB-435 [3]) | fold change (FC) (MDA-MB-231 [4]) | Stability (Liver [5]) | Activity (Homo sapiens) | Stability (Serum [6]) | viability [7] | Drug uptake (MDA-MB-435 [8]) | fold change (FC) (MDA-MB-435 [9]) | Drug uptake (HUVEC [10]) | growth inhibition (GI) (MDA-MB-435 [11]) | Drug uptake (MDA-MB-231 [12]) | Activity (MDA-MB-435 [13]) | Drug uptake (MCF7 [14]) | Drug uptake (MDA-MB-435 [15]) | Stability (Liver [16]) | Stability (Serum [17]) | Kd (MDA-MB-435 [18])
CCCC[C@H](NC(=O)C[C@H](N)C(=O)NCc1cccc2ccccc12)C(=O)N[C@@H](CCC(=O)O)C(=O)N[C@@H](CC(=O)N[C@@H](C)C(=O)N[C@@H](Cc1ccc(O)cc1)C(=O)N[C@@H](CCC(N)=O)C(=O)N[C@@H](CC(=O)N[C@@H](Cc1ccccc1)C(=O)N[C@@H](CC(C)C)C(=O)O)C(=O)NCCCCN)C(=O)NC | 3 | Not Active | 50% | Active | 3 | Stable | Active | Stable | > 98% | Active | 3 | 30% | – | – | – | – | – | – | – | –
CCCC[C@H](NC(=O)C[C@H](N)C(=O)NCc1cccc2ccccc12)C(=O)N[C@@H](CCC(=O)O)C(=O)N[C@@H](C)C(=O)N[C@@H](CC(=O)N[C@@H](Cc1ccc(O)cc1)C(=O)N[C@@H](CCC(N)=O)C(=O)N[C@@H](CC(=O)N[C@@H](Cc1ccccc1)C(=O)N[C@@H](CC(C)C)C(=O)O)C(=O)NCCCCN)C(=O)NC | 3 | – | 55% | – | 3 | Stable | – | Stable | > 98% | – | 3 | 35% | – | – | – | – | – | – | – | –
COc1cccc2c1C(=O)c1c(O)c3c(c(O)c1C2=O)C[C@@](O)(C(=O)CO)C[C@@H]3O[C@H]1C[C@H](N)[C@H](O)[C@H](C)O1 | – | – | – | – | – | – | – | – | – | – | – | – | Active | – | – | – | – | – | – | –
CCCC[C@@H](NC(=O)[C@@H](N)Cc1c[nH]c2ccccc12)C(=O)N[C@@H](CCC(=O)O)C(=O)N[C@@H](C)C(=O)N[C@@H](C)C(=O)N[C@@H](Cc1ccc(O)cc1)C(=O)N[C@@H](CCC(N)=O)C(=O)N[C@H](CCCNC(=N)N)C(=O)N[C@@H](Cc1ccccc1)C(=O)N[C@@H](CC(C)C)C(=O)O (HELM PEPTIDE1{W.[CCCC[C@@H](N[*:1])C(=O)[*:2]].E.A.A.Y.Q.[dR].F.L}$$$$V2.0) | 3.5 | Not Active | 36% | – | 3.5 | Stable | Active | Stable | > 98% | Active | 3.5 | 12% | – | 45% | inactive | 68% | 35% | – | – | –
CCCC[C@H](NC(=O)[C@@H](N)Cc1c[nH]c2ccccc12)C(=O)N[C@@H](CCC(=O)O)C(=O)N[C@@H](C)C(=O)N[C@@H](C)C(=O)N[C@@H](Cc1ccc(O)cc1)C(=O)N[C@@H](CCC(N)=O)C(=O)N[C@@H](CCCNC(=N)N)C(=O)N[C@@H](Cc1ccccc1)C(=O)N[C@@H](CC(C)C)C(=O)O (HELM PEPTIDE1{W.[Nle].E.A.A.Y.Q.R.F.L}$$$$V2.0) | – | – | – | – | – | – | – | – | – | – | – | – | – | 16% | – | 22% | 10% | Unstable | Unstable | 42 µM
H-WEEAAYQRFL-OH | – | – | – | – | – | – | – | – | – | – | – | – | – | 33% | – | 60% | 14% | – | – | –
